{"source": "paper PMC4339462", "about": "(Bioorganic & medicinal chemistry, 2015)", "key": {"[1]": {"tested_on": "undamaged (control) oligonucleotide", "assay": "SPR binding of compounds to immobilized undamaged", "details": "15 µM compound", "how_it_was_run": "(§1)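 Biacore T100 SPR. Biotinylated 50-mer oligonucleotide, undamaged or εA-containing, immobilised on a streptavidin-coated C1 chip. Test compound injected at 15 µM in 10 mM HEPES-KOH pH 7.6, 90 mM KCl, 0.05% surfactant P20, at 7°C. Binding read as background-subtracted RU over 60 s injections.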"}, "[2]": {"tested_on": "εA-containing oligonucleotide", "assay": "SPR binding of compounds to immobilized εA-containing oligonucleotide", "details": "15 µM compound", "how_it_was_run": "as §1"}, "MPG [3]": {"molecular_target": "T1, MPG (Homo sapiens, UniProt P29372)", "T1 sequence (P29372 18-298)": "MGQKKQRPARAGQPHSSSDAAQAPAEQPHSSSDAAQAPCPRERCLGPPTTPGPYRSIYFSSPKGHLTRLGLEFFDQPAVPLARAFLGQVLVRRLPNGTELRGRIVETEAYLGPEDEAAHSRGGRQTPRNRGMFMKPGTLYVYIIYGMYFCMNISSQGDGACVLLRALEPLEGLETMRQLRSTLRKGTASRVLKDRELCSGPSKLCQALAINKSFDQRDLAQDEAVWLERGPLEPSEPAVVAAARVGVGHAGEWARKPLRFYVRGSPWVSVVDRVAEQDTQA", "assay": "SPR inhibition of hMPG binding to εA-containing substrate DNA", "details": "40 µM morin hydrate", "how_it_was_run": "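SPR with biotinylated εA-containing 50-mer oligonucleotide immobilised on a streptavidin C1 chip. Injections of 30 nM purified human MPG pre-mixed with test compound (0, 5, 10, 20, 40 µM), 60 s each. Binding taken as background-subtracted RU. Percent inhibition calculated as the decrease in RU versus DMSO.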"}, "[4]": {"tested_on": "apurinic/apyrimidinic endonuclease 1 (APE1)", "assay": "Gel-based APE1 activity assay", "type": "biochemical", "details": "0, 20 and 40 µM", "how_it_was_run": "(§2)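 Purified recombinant APE1 pre-incubated with test compound for 10 min at room temperature. Then reacted with a ³²P-labelled duplex oligonucleotide carrying a THF abasic-site analogue for 10 min at 37°C. Products resolved on denaturing 20% polyacrylamide/7 M urea gels at 60°C; band intensities quantified from X-ray film.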"}, "[5]": {"tested_on": "8-oxoguanine DNA glycosylase (OGG1)", "assay": "Gel-based OGG1 activity assay", "type": "biochemical", "details": "0, 20 and 40 µM; not dose-dependent", "how_it_was_run": "as §2, with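 “OGG1” for “APE1”, “³²P-labelled 8-oxo-dG-containing” for “³²P-labelled”, “oligonucleotide” for “oligonucleotide carrying a THF abasic-site analogue”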"}, "MPG [6]": {"molecular_target": "T1, MPG", "assay": "Gel-based MPG activity assay in whole cell extracts", "type": "biochemical", "details": "0–300 µM compound"}, "repair of εA": {"tested_on": "repair of εA", "assay": "Plasmid-based in-cell repair assay, εA-containing M13mp18 plasmid", "design": "species or system human", "how_it_was_run": "(§3)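 Lesion (εA or 8-oxo-dG) was placed at the EcoRI site of M13mp18. A phosphorylated lesion primer was annealed to ssDNA, extended with T7 polymerase, ligated with T4 ligase, supercoiled and purified. A549 and HeLa cells (DMEM, 10% FBS, 1% antibiotic) were transfected with 0, 200 or 300 µM test compound. Recovered plasmids were cut with EcoRI (lesion site) and SacI (internal control), and repair was scored by plaque formation.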"}, "repair of 8-oxo-dG": {"tested_on": "repair of 8-oxo-dG", "assay": "Plasmid-based in-cell repair assay, 8-oxo-dG-containing M13mp18 plasmid", "design": "species or system human", "how_it_was_run": "as §3"}, "A549 cells": {"tested_on": "A549 cells", "assay": "MTT assay", "type": "cell-based, human", "details": "A549, concentrations used in the repair assay, 72 h"}, "HeLa cells": {"tested_on": "HeLa cells", "assay": "MTT assay", "type": "cell-based, human", "details": "concentrations used in the repair assay, 72 h"}, "DNA polymerase β": {"tested_on": "DNA polymerase β", "details": "high throughput screening; ref Pubchem Bioassay AID 485314 and 2517; cited from earlier work"}, "APE1": {"tested_on": "APE1", "details": "high throughput screening; ref Pubchem Bioassay AID 485314 and 2517; cited from earlier work"}}, "note": "Counter-ions that a name gives are not always drawn."}
{"smiles": "O.O=c1c(O)c(-c2ccc(O)cc2O)oc2cc(O)cc(O)c12", "note": "[morin hydrate]", "values": [{"measurement": "affinity for unmodified (control) DNA", "setting": "[1]", "result": "no detectable affinity"}, {"measurement": "affinity for εA-containing DNA", "setting": "[2]", "result": "no detectable affinity"}, {"measurement": "inhibition of MPG DNA binding", "setting": "MPG [3]", "result": "Complete inhibition"}, {"measurement": "effect on the activity of APE1", "setting": "[4]", "result": "no effect"}, {"measurement": "effect on OGG1 activity", "setting": "[5]", "result": "some promiscuous inhibition"}, {"measurement": "MPG activity in whole cell extract", "setting": "MPG [6]; A549 extract", "result": "inhibited"}, {"measurement": "MPG activity in whole cell extract", "setting": "MPG [6]; HeLa extract", "result": "inhibited"}, {"measurement": "reduction in repair", "setting": "repair of εA; 300 µM morin hydrate, A549 and HeLa cells", "result": "50–60%"}, {"measurement": "repair of εA in live cells", "setting": "repair of εA; A549 cells, 0, 200, 300 µM", "result": "inhibited"}, {"measurement": "repair of εA in live cells", "setting": "repair of εA; HeLa cells, 0, 200, 300 µM", "result": "inhibited"}, {"measurement": "IC50", "setting": "repair of εA; Homo sapiens, read-out: IC50 of MPG inhibition in live cells and in extracts", "result": "100 to 300", "unit": "µM"}, {"measurement": "repair of 8-oxo-dG in live cells", "setting": "repair of 8-oxo-dG; A549 cells, 0, 200, 300 µM", "result": "unaffected"}, {"measurement": "repair of 8-oxo-dG in live cells", "setting": "repair of 8-oxo-dG; HeLa cells, 0, 200, 300 µM", "result": "unaffected"}, {"measurement": "toxicity (cell survival)", "setting": "A549 cells", "result": "not toxic"}, {"measurement": "toxicity (cell survival)", "setting": "HeLa cells", "result": "not toxic"}, {"measurement": "inhibition of DNA polymerase β", "setting": "DNA polymerase β", "result": "inhibit"}, {"measurement": "inhibition of APE1", "setting": "APE1", "result": "inhibit"}]}
{"smiles": "O=c1c(O)c(-c2ccc(O)c(O)c2)oc2cc(O)cc(O)c12", "note": "[Quercetin]", "values": [{"measurement": "MPG activity in whole cell extract", "setting": "MPG [6]; HeLa extract", "result": "did not have an effect"}]}
{"smiles": "O=C1c2c(O)ccc(O)c2C(=O)c2c(NCCNCCO)ccc(NCCNCCO)c21", "note": "[mitoxantrone dihydrochloride]", "values": [{"measurement": "affinity for unmodified (control) DNA", "setting": "[1]", "result": "demonstrated affinity for DNA"}, {"measurement": "affinity for εA-containing DNA", "setting": "[2]", "result": "demonstrated affinity for DNA"}]}
{"smiles": "Cc1cc2c(C(C)C)c(O)c(O)c(C=O)c2c(O)c1-c1c(C)cc2c(C(C)C)c(O)c(O)c(C=O)c2c1O", "note": "[gossypol]", "values": [{"measurement": "affinity for unmodified (control) DNA", "setting": "[1]", "result": "demonstrated affinity for DNA"}, {"measurement": "affinity for εA-containing DNA", "setting": "[2]", "result": "demonstrated affinity for DNA"}]}
